Measured values: ChEMBL document CHEMBL2040740, “Synthesis and antitumor activity of formononetin nitrogen mustard derivatives” (Eur J Med Chem, 2012)
Activity calls are given as the source filed them. The calls are words filed in the database; no cut-off is given here.

Experiments:
HCT-116 [1] = assay: Cytotoxicity against human HCT116 cells after 72 hrs by MTT assay; type: functional, cell-based; conditions: HCT-116, 72 h
Method in brief: (§1)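 Cells grown at 37 °C in 5% CO₂/95% air, in RPMI-1640 or DMEM with 10% neonatal bovine serum or 10% FBS. Exposed to a concentration series for 72 h, then MTT added for a further 4 h at 37 °C. Formazan dissolved in DMSO and absorbance read at 570 and 630 nm. Triplicate wells in three independent experiments; IC50 calculated by dose-effect analysis.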

SH-SY5Y = assay: Cytotoxicity against human SH-SY5Y cells after 72 hrs by MTT assay; type: functional, cell-based; method in brief: as §1
HeLa [2] = assay: Cytotoxicity against human HeLa cells after 72 hrs by MTT assay; type: functional, cell-based; method in brief: as §1
SGC-7901 = assay: Cytotoxicity against human SGC7901 cells after 72 hrs by MTT assay; type: functional, cell-based; conditions: SGC-7901, 72 h; method in brief: as §1
DU-145 = assay: Cytotoxicity against human DU145 cells after 72 hrs by MTT assay; type: functional, cell-based; conditions: DU-145, 72 h; method in brief: as §1
HCT-116 [3] = assay: Cell cycle arrest in human HCT116 cells assessed as accumulation in G2/M phase after 48 hrs by flow cytometry; type: functional, cell-based
Method in brief: (§2)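 Cells exposed to test agent for 48 h, then harvested, washed twice in PBS and fixed in 75% ice-cold ethanol at least overnight. DNA content of 10,000 events analysed by flow cytometry, giving percentage of cells in each cycle phase versus vehicle control.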

HCT-116 [4] = assay: Induction of apoptosis in human HCT116 cells assessed as early to mid apoptotic cells at 2 uM after 48 hrs by annexinV-FITC/PI staining-based flow cytometry (reference value: 1.62%); type: functional
Method in brief: (§3)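 After 48 h treatment, cells washed twice in cold PBS and resuspended in binding buffer at 1 × 10⁵ cells/mL. Stained with Annexin V-FITC and propidium iodide in the dark for 15 min at room temperature, then analysed by flow cytometry. Lower-right quadrant scored as early-mid apoptotic, upper-right as late apoptotic/necrotic. Experiments performed three times.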

HCT-116 [5] = assay: Cell cycle arrest in human HCT116 cells assessed as decrease in S phase cells at 2 to 8 uM after 48 hrs by flow cytometry; type: functional, cell-based; method in brief: as §2
HCT-116 [6] = assay: Induction of apoptosis in human HCT116 cells assessed as early to mid apoptotic cells at 8 uM after 48 hrs by annexinV-FITC/PI staining-based flow cytometry (reference value: 1.62%); type: functional; method in brief: as §3
HCT-116 [7] = assay: Induction of apoptosis in human HCT116 cells assessed as late apoptotic to necrotic cells at 2 uM after 48 hrs by annexinV-FITC/PI staining-based flow cytometry (reference value: 0.43%); type: functional; method in brief: as §3
HCT-116 [8] = assay: Induction of apoptosis in human HCT116 cells assessed as late apoptotic to necrotic cells at 8 uM after 48 hrs by annexinV-FITC/PI staining-based flow cytometry (reference value: 0.43%); type: functional; method in brief: as §3
HCT-116 [9] = assay: Cell cycle arrest in human HCT116 cells assessed as accumulation in G2/M phase at 8 uM after 48 hrs by flow cytometry relative to control; type: functional; method in brief: as §2
HeLa [10] = assay: Cell cycle arrest in human HeLa cells assessed as decrease in S phase cells at 3.75 to 15 uM after 48 hrs by flow cytometry; type: functional, cell-based; method in brief: as §2
HeLa [11] = assay: Induction of apoptosis in human HeLa cells assessed as late apoptotic to necrotic at 5 uM after 48 hrs by annexinV-FITC/PI staining-based flow cytometry (reference value: 1.98%); type: functional; method in brief: as §3
HeLa [12] = assay: Cell cycle arrest in human HeLa cells assessed as accumulation in G2/M phase after 48 hrs by flow cytometry; type: functional, cell-based; method in brief: as §2
HeLa [13] = assay: Cell cycle arrest in human HeLa cells assessed as accumulation in G2/M phase at 15 uM after 48 hrs by flow cytometry relative to control; type: functional; method in brief: as §2
HeLa [14] = assay: Induction of apoptosis in human HeLa cells assessed as early to mid apoptotic cells at 10 uM after 48 hrs by annexinV-FITC/PI staining-based flow cytometry (reference value: 2.93%); type: functional; method in brief: as §3
HeLa [15] = assay: Induction of apoptosis in human HeLa cells assessed as early to mid apoptotic cells at 5 uM after 48 hrs by annexinV-FITC/PI staining-based flow cytometry (reference value: 2.93%); type: functional; method in brief: as §3

CCC(C)Oc1ccc2c(=O)c(-c3ccc(OC)c(N(CCCl)CCCl)c3)coc2c1 (stereo not drawn) gave an IC50 (HCT-116 [1]) of 20.2 µM, an IC50 (SH-SY5Y) of 3.58 µM and an IC50 (HeLa [2]) of 18.9 µM. It also gave an IC50 (SGC-7901) of 47.5 µM and an IC50 (DU-145) of 28.8 µM.

With CCOc1ccc2c(=O)c(-c3ccc(OC)c(N(CCCl)CCCl)c3)coc2c1 the IC50 (HCT-116 [1]) was 8.47 µM, the IC50 (SH-SY5Y) was 11.9 µM and the IC50 (HeLa [2]) was 10.7 µM. It also gave an IC50 (SGC-7901) of 13 µM and an IC50 (DU-145) of 23.9 µM.

Compound C=C(C)COc1ccc2c(=O)c(-c3ccc(OC)c(N(CCCl)CCCl)c3)coc2c1 has an IC50 (HCT-116 [1]) of 14.6 µM, an IC50 (SH-SY5Y) of 10.8 µM and an IC50 (HeLa [2]) of 18.3 µM. It also gave an IC50 (SGC-7901) of 15.4 µM and an IC50 (DU-145) of 15.6 µM.

Work on C=CCOc1ccc2c(=O)c(-c3ccc(OC)c(N(CCCl)CCCl)c3)coc2c1 yielded an IC50 (HCT-116 [1]) of 7.54 µM, an IC50 (SH-SY5Y) of 4.51 µM and an IC50 (HeLa [2]) of 9.22 µM. It also gave an IC50 (SGC-7901) of 10.2 µM and an IC50 (DU-145) of 15.4 µM.

For COc1ccc(-c2coc3cc(O)ccc3c2=O)cc1 [FORMONONETIN], the IC50 (HCT-116 [1]) was 61 µM, the IC50 (SH-SY5Y) was > 100 µM and the IC50 (HeLa [2]) was 8.51 µM. For the same compound, the IC50 (SGC-7901) was 2.17 µM and the IC50 (DU-145) was > 100 µM.

Compound CCCCOc1ccc2c(=O)c(-c3ccc(OC)c(N(CCCl)CCCl)c3)coc2c1 has an IC50 (HCT-116 [1]) of 17.1 µM, an IC50 (SH-SY5Y) of 16.3 µM and an IC50 (HeLa [2]) of 11.8 µM. The IC50 (SGC-7901) was 11.8 µM and the IC50 (DU-145) was 8.28 µM.

COc1ccc(-c2coc3cc(O)ccc3c2=O)cc1N(CCCl)CCCl gave an IC50 (HCT-116 [1]) of 4.1 µM, an IC50 (SH-SY5Y) of 2.7 µM and an IC50 (HeLa [2]) of 56.3 µM. It also gave an IC50 (SGC-7901) of 8.2 µM and an IC50 (DU-145) of 22.6 µM.

In the case of N[C@@H](Cc1ccc(N(CCCl)CCCl)cc1)C(=O)O [MELPHALAN], the IC50 (HCT-116 [1]) is reported as 20.9 µM, the IC50 (SH-SY5Y) is reported as 5.5 µM and the IC50 (HeLa [2]) is reported as 24 µM. For the same compound, the IC50 (SGC-7901) was 51 µM and the IC50 (DU-145) was 96.3 µM.

Compound COc1ccc(-c2coc3cc(OCCC(C)C)ccc3c2=O)cc1N(CCCl)CCCl has an IC50 (HCT-116 [1]) of 7.67 µM, an IC50 (SH-SY5Y) of 10.4 µM and an IC50 (HeLa [2]) of 9.81 µM. For the same compound, the IC50 (SGC-7901) was 9.47 µM and the IC50 (DU-145) was 6.6 µM.

CCCOc1ccc2c(=O)c(-c3ccc(OC)c(N(CCCl)CCCl)c3)coc2c1 was tested, and the IC50 (HCT-116 [1]) was 15.2 µM, the IC50 (SH-SY5Y) was 7.89 µM and the IC50 (HeLa [2]) was 12.8 µM. The IC50 (SGC-7901) was > 100 µM and the IC50 (DU-145) was 28.8 µM.

COc1ccc(-c2coc3cc(OC(C)C)ccc3c2=O)cc1N(CCCl)CCCl was tested, and the Activity (HCT-116 [3]) was “Dose-dependent effect”, the Activity (HCT-116 [4]) was 9.95% and the Activity (HCT-116 [5]) was “Active”. For the same compound, the Activity (HCT-116 [6]) was 38.1%, the IC50 (HCT-116 [1]) was 3.8 µM and the Activity (HCT-116 [7]) was 0.38%. For the same compound, the IC50 (SH-SY5Y) was 2.17 µM, the IC50 (HeLa [2]) was 12.5 µM and the IC50 (SGC-7901) was 9.21 µM. The Activity (HCT-116 [8]) was 43.72%, the IC50 (DU-145) was 19.5 µM and the Activity (HCT-116 [9]) was 24.84%.

In the case of COc1ccc(-c2coc3cc(OCC=C(C)C)ccc3c2=O)cc1N(CCCl)CCCl, the IC50 (HCT-116 [1]) is reported as 13.8 µM, the IC50 (SH-SY5Y) is reported as 5.25 µM and the IC50 (HeLa [2]) is reported as 18 µM. The IC50 (SGC-7901) was 19.8 µM and the IC50 (DU-145) was 12.2 µM.

Work on COc1ccc(-c2coc3cc(OCCc4ccccc4)ccc3c2=O)cc1N(CCCl)CCCl yielded an IC50 (HCT-116 [1]) of 8.05 µM, an IC50 (SH-SY5Y) of 3.84 µM and an IC50 (HeLa [2]) of 17.8 µM. The IC50 (SGC-7901) was 11 µM and the IC50 (DU-145) was 7.57 µM.

With COc1ccc(-c2coc3cc(OC4CCCCC4)ccc3c2=O)cc1N(CCCl)CCCl the IC50 (HCT-116 [1]) was 6.54 µM, the IC50 (SH-SY5Y) was 4.44 µM and the IC50 (HeLa [2]) was 8.29 µM. For the same compound, the IC50 (SGC-7901) was 15.8 µM, the Activity (HeLa [10]) was “Active” and the Activity (HeLa [11]) was 3.27%. For the same compound, the Activity (HeLa [12]) was “Dose-dependent effect”, the Activity (HeLa [13]) was 21.33% and the Activity (HeLa [14]) was 8.83%. For the same compound, the IC50 (DU-145) was 11.2 µM and the Activity (HeLa [15]) was 3.06%.

With COc1ccc(-c2coc3cc(OC4CCCC4)ccc3c2=O)cc1N(CCCl)CCCl the IC50 (HCT-116 [1]) was 8.75 µM, the IC50 (SH-SY5Y) was 5.13 µM and the IC50 (HeLa [2]) was 19.3 µM. The IC50 (SGC-7901) was 15.2 µM and the IC50 (DU-145) was 11.1 µM.

Compound COc1ccc(-c2coc3cc(OCc4ccc(C)cc4)ccc3c2=O)cc1N(CCCl)CCCl has an IC50 (HCT-116 [1]) of 9.41 µM, an IC50 (SH-SY5Y) of 49.9 µM and an IC50 (HeLa [2]) of 12.6 µM. It also gave an IC50 (SGC-7901) of 7.73 µM and an IC50 (DU-145) of 18.8 µM.

For COc1ccc(-c2coc3cc(OCc4ccccc4)ccc3c2=O)cc1N(CCCl)CCCl, the IC50 (HCT-116 [1]) was 4.97 µM, the IC50 (SH-SY5Y) was 11.4 µM and the IC50 (HeLa [2]) was 16.4 µM. The IC50 (SGC-7901) was 18.8 µM and the IC50 (DU-145) was 26.5 µM.

Compound COc1ccc(-c2coc3cc(OC4CCCCCC4)ccc3c2=O)cc1N(CCCl)CCCl has an IC50 (HCT-116 [1]) of 5.72 µM, an IC50 (SH-SY5Y) of 2.08 µM and an IC50 (HeLa [2]) of 8.85 µM. For the same compound, the IC50 (SGC-7901) was 14.3 µM and the IC50 (DU-145) was 10.1 µM.
